Experimental data taken from article PMC10460140 (Angewandte Chemie (International ed. in English), 2023).
“Also recorded” adds a separate entry of the source. Where a SMILES comes first, the peptide text is derived from it. Bridges are numbered along the chain shown (N, C = ends). Roman numbers before positions name the chains, in order. Side-chain parts run from the residue outwards. [ ]: non-standard residue; d: D form. The star is where a group is joined. X1 = CN(C)c1ccc2c(-c3ccc(C(=O)*)cc3C(=O)[O-])c3ccc(=[N+](C)C)cc-3oc2c1; Biotin = O=C1N[C@H]2[C@H](CS[C@H]2CCCCC(=O)*)N1; PEG4 = NCCOCCOCCOCCOCCC(=O)O; Alloc = C=CCOC(=O)*; βAla = NCCC(=O)O

Assays:
[1] = test system: MDM2; assay: Direct binding by BLI, MDM2; settings: KB2-Biotin immobilized on streptavidin tips; MDM2 7.8-1000 nM; n=2
[2] = test system: 12CA5; assay: Direct binding by BLI, 12CA5; settings: KB2-Biotin immobilized on streptavidin tips; 12CA5 7.8-1000 nM; n=2
[3] = test system: recombinant mKlotho; assay: Pull-down of recombinant mKlotho from CaSki cell lysate; type: binding, mouse
How it was run: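 Recombinant mouse Klotho was spiked into lysate of CaSki cells (human cervical cancer line, minimal endogenous Klotho) at a final 100 nM. It was pulled down with biotinylated peptide. For self-competition, unlabeled peptide or scrambled control was added to the lysate. Klotho identity was checked against a KM2076 antibody pull-down by band size. Pull-down was quantified (n=2), with ANOVA.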

[4] = test system: endogenous hKlotho; assay: Pull-down of endogenous hKlotho from HK-2 cell lysate; type: binding, human; settings: probe 200 nM; 300 μg total protein; 30 min room temperature; western blot; n=2
[5] = test system: endogenous total hKlotho in HK-2 cells; assay: Fluorescence microscopy imaging of fixed HK-2 cells; type: cell-based, human; settings: HK-2 cells transfected with KL siRNA, KB2-TAMRA 500 nM; n=5
How it was run: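 HK-2 cells were left untransfected, mock-transfected, or transfected with a pooled KL siRNA using RNAiMAX. They were then co-treated with TAMRA-labelled peptide (500 nM) plus WGA Alexa Fluor 350 membrane stain and fixed after treatment. Imaging used ex/em 542/597 nm for TAMRA and 390/435 nm for WGA. Normalised integrated fluorescence was quantified (n=5), with ANOVA.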

[6] = test system: Klotho-deficient CaSki cells; assay: Fluorescence microscopy imaging of CaSki cells; type: cell-based, human; settings: KB2-TAMRA 500 nM, 5 min; fixation after treatment
[7] = test system: HK-2 cells; assay: Co-localization with nucleus dye DAPI in HK-2 cells; type: cell-based, human; settings: KB2-TAMRA 500 nM 5 min or antibody overnight, DAPI stain
How it was run: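 HK-2 cells labelled with fluorescent peptide probe at 500 nM for 5 min, or with anti-Klotho antibody KM2076 (overnight incubation, then permeabilisation and secondary antibody). Nuclei stained with DAPI. Co-localisation of the DAPI signal with the probe or antibody signal was quantified as a Pearson correlation coefficient.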

## CSCC[C@H](NC(=O)[C@@H]1CCCN1C(C)=O)C(=O)N[C@@H](C)C(=O)N[C@@H](CO)C(=O)N[C@@H](CC(=O)O)C(=O)N1CCC[C@H]1C(=O)N[C@@H](CC(C)C)C(=O)NCC(=O)N[C@H](C(=O)N[C@H](C(=O)N[C@@H](CCCNC(=N)N)C(=O)N1CCC[C@H]1C(=O)N[C@@H](CCCNC(=N)N)C(=O)N[C@@H](C)C(=O)N[C@@H](CCCNC(=N)N)C(=O)N[C@@H](C)C(=O)NCCCC[C@H](NC(=O)[C@H](C)NC(=O)[C@H](CCCNC(=N)N)NC(=O)[C@H](C)NC(=O)[C@H](CCCNC(=N)N)NC(=O)[C@@H]1CCCN1C(=O)[C@H](CCCNC(=N)N)NC(=O)[C@@H](NC(=O)[C@@H](NC(=O)CNC(=O)[C@H](CC(C)C)NC(=O)[C@@H]1CCCN1C(=O)[C@H](CC(=O)O)NC(=O)[C@H](CO)NC(=O)[C@H](C)NC(=O)[C@H](CCSC)NC(=O)[C@@H]1CCCN1C(C)=O)C(C)C)C(C)C)C(=O)NCCC(=O)N[C@@H](CCCCNC(=O)CCOCCOCCOCCOCCNC(=O)CCCC[C@@H]1SC[C@@H]2NC(=O)N[C@@H]21)C(N)=O)C(C)C)C(C)C [KB2-Biotin] (I: Ac-PMASDPLGVVRPRARAK[βAla]K([PEG4-Biotin])-NH2 / II: Ac-PMASDPLGVVRPRARA; amide I:17-II:C; N-terminus assumed)
[1]
  association to MDM2 (in words): no association
[2]
  association to 12CA5 (in words): no association
[3]; pull-down eluents, probe 200 nM, CaSki lysate with mKlotho 0.1 μM
  selectivity of pull-down (silver stain): only significantly enriched protein
[4]
  enrichment of endogenous hKlotho from HK-2 cell lysate: enriched hKlotho; also recorded: significantly enriched

## CSCC[C@H](NC(=O)[C@@H]1CCCN1C(C)=O)C(=O)N[C@@H](C)C(=O)N[C@@H](CO)C(=O)N[C@@H](CC(=O)O)C(=O)N1CCC[C@H]1C(=O)N[C@@H](CC(C)C)C(=O)NCC(=O)N[C@H](C(=O)N[C@H](C(=O)N[C@@H](CCCNC(=N)N)C(=O)N1CCC[C@H]1C(=O)N[C@@H](CCCNC(=N)N)C(=O)N[C@@H](C)C(=O)N[C@@H](CCCNC(=N)N)C(=O)N[C@@H](C)C(=O)NCCCC[C@H](NC(=O)[C@H](C)NC(=O)[C@H](CCCNC(=N)N)NC(=O)[C@H](C)NC(=O)[C@H](CCCNC(=N)N)NC(=O)[C@@H]1CCCN1C(=O)[C@H](CCCNC(=N)N)NC(=O)[C@@H](NC(=O)[C@@H](NC(=O)CNC(=O)[C@H](CC(C)C)NC(=O)[C@@H]1CCCN1C(=O)[C@H](CC(=O)O)NC(=O)[C@H](CO)NC(=O)[C@H](C)NC(=O)[C@H](CCSC)NC(=O)[C@@H]1CCCN1C(C)=O)C(C)C)C(C)C)C(=O)NCCC(=O)N[C@@H](CCCCNC(=O)c1ccc(-c2c3ccc(=[N+](C)C)cc-3oc3cc(N(C)C)ccc23)c(C(=O)[O-])c1)C(N)=O)C(C)C)C(C)C [KB2-TAMRA] (I: Ac-PMASDPLGVVRPRARAK[βAla]K(X1)-NH2 / II: Ac-PMASDPLGVVRPRARA; amide I:17-II:C; N-terminus assumed)
[5]
  fluorescence after Klotho knock-down by KL siRNA: reduced the fluorescence
[6]
  fluorescence intensity in CaSki cells relative to HK-2 cells: significantly lower fluorescence intensity
[7]
  Pearson correlation coefficient (r) for overlap with DAPI: 0.29

## C=CCOC(=O)NCCCC[C@H](NC(=O)CCNC(=O)[C@H](CCCCNC(=O)[C@H](C)NC(=O)[C@H](CCCNC(=N)N)NC(=O)[C@H](C)NC(=O)[C@H](CCCNC(=N)N)NC(=O)[C@@H]1CCCN1C(=O)[C@H](CCCNC(=N)N)NC(=O)[C@@H](NC(=O)[C@@H](NC(=O)CNC(=O)[C@H](CC(C)C)NC(=O)[C@@H]1CCCN1C(=O)[C@H](CC(=O)O)NC(=O)[C@H](CO)NC(=O)[C@H](C)NC(=O)[C@H](CCSC)NC(=O)[C@@H]1CCCN1)C(C)C)C(C)C)NC(=O)[C@H](C)NC(=O)[C@H](CCCNC(=N)N)NC(=O)[C@H](C)NC(=O)[C@H](CCCNC(=N)N)NC(=O)[C@@H]1CCCN1C(=O)[C@H](CCCNC(=N)N)NC(=O)[C@@H](NC(=O)[C@@H](NC(=O)CNC(=O)[C@H](CC(C)C)NC(=O)[C@@H]1CCCN1C(=O)[C@H](CC(=O)O)NC(=O)[C@H](CO)NC(=O)[C@H](C)NC(=O)[C@H](CCSC)NC(=O)[C@@H]1CCCN1)C(C)C)C(C)C)C(N)=O [KB2] (I: H-PMASDPLGVVRPRARAK[βAla]K(Alloc)-NH2 / II: H-PMASDPLGVVRPRARA; amide I:17-II:C)
[3]; unlabeled peptide pre-incubated 15 min in lysate before KB2-Biotin, n=2
  competition of mKlotho pull-down by KB2-Biotin: competed off
